# Source: ChEMBL document CHEMBL2040756, “Discovery and optimization of 2,4-diaminoquinazoline derivatives as a new class of potent dengue virus inhibitors” (J Med Chem, 2012)
# Active and inactive are the calls of the source. The calls are words filed in the database; no cut-off is given here.
# Experiments:
# [1] = test system: dengue virus type 2; assay: Antiviral activity against Dengue virus 2 infected in BHK-D2RepT replicon systems assessed as inhibition of viral replication after 24 hrs by luciferase reporter gene assay; format: functional, organism-based
# How it was run: (§1)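 BHK-D2RepT replicon cells, kept in MEM with 10% FBS and 200 μg/mL G418, were preseeded 24 h without G418. Compounds were diluted from DMSO stock into MEM, with final DMSO <0.2% (v/v), and incubated 24 h. Medium was then replaced and firefly luciferase read. Inhibition was expressed as a percentage of the no-compound luciferase signal.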
# [2] = Cytotoxicity against hamster BHK cells; format: cell-based, Mesocricetus auratus
# [3] = Selectivity index, ratio of CC50 for hamster BHK cells to EC50 for Dengue virus 2; format: toxicity, cell-based; conditions: read-out: Ratio CC50/EC50
# [4] = test system: dengue virus type 2; assay: Antiviral activity against Dengue virus 2 infected in BHK-D2RepT replicon systems assessed as inhibition of viral multiplication after 24 hrs by luciferase reporter gene assay; format: functional, organism-based; how it was run: as §1
# [5] = test system: dengue virus type 2; assay: Antiviral activity against Dengue virus 2 infected in BHK-D2RepT replicon systems assessed as inhibition of viral expression after 24 hrs by luciferase reporter gene assay; format: functional, organism-based; how it was run: as §1
# [6] = test system: dengue virus type 2; assay: Antiviral activity against Dengue virus 2 infected in BHK-D2RepT replicon systems assessed as […] after 24 hrs by luciferase reporter gene assay; format: functional, organism-based
# How it was run: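 BHK-D2RepT DENV-2 replicon cells carrying a luciferase reporter are kept in MEM with 10% FBS and 200 μg/mL G418, then preseeded 24 h without G418. Compound from DMSO stock is diluted in MEM (final DMSO <0.2% v/v) and incubated 24 h. Medium is replaced and firefly luciferase read. Inhibition is expressed as percent of no-compound luciferase signal.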
# [7] = test system: dengue virus type 2; assay: Antiviral activity against Dengue virus 2 NGC infected in forest mosquito C6/36 cells assessed as inhibition of virus-induced cytopathic effect after 48 hrs by optical microscopy; format: functional, organism-based
# How it was run: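 DENV-2 NGC strain was grown in C6/36 cells and titered. C6/36 cells were preseeded overnight and then infected at MOI 0.01, allowing several rounds of replication that produce syncytia.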
# [8] = AUC (0 to infinity) in rat at 20 mg/kg, po administered as single dose; format: ADME, organism-based; parameters: time infinity, dose 20 mg/kg, route oral; conditions: plasma
# How it was run: (§2)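 Rats received one dose, either oral at 20 mg/kg or intravenous at 10 mg/kg. Plasma concentration of the compound was followed over time after dosing. AUC was taken as the area under the plasma concentration–time curve from time zero to infinity.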
# [9] = Mean residence time in rat at 20 mg/kg, po administered as single dose; format: ADME, organism-based; parameters: dose 20 mg/kg, route oral; conditions: in vivo
# How it was run: (§3)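 Rats received a single dose of 20 mg/kg orally or 10 mg/kg intravenously. Plasma concentration–time profiles gave AUC0→∞, MRT, t1/2, Tmax, Cmax, clearance, terminal volume of distribution and oral bioavailability.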
# [10] = Half life in rat at 20 mg/kg, po administered as single dose; format: ADME, organism-based; parameters: dose 20 mg/kg, route oral; conditions: in vivo; how it was run: as §3
# [11] = Tmax in rat at 20 mg/kg, po administered as single dose; format: ADME, organism-based; parameters: dose 20 mg/kg, route oral; conditions: in vivo; how it was run: as §3
# [12] = Cmax in rat at 20 mg/kg, po administered as single dose measured 2 hrs post dose; format: ADME, organism-based; parameters: dose 20 mg/kg, route oral; conditions: in vivo; how it was run: as §3
# [13] = Plasma clearance in rat at 10 mg/kg, iv administered as single dose; format: ADME, organism-based; parameters: dose 10 mg/kg, route intravenous; how it was run: as §3
# [14] = Apparent volume of distribution in rat at 10 mg/kg, iv administered as single dose; format: ADME, organism-based; parameters: dose 10 mg/kg, route intravenous; conditions: in vivo, read-out: Vz; how it was run: as §3
# [15] = Oral bioavailability in rat at 20 mg/kg administered as single dose; format: ADME, organism-based; conditions: in vivo; how it was run: as §3
# [16] = AUC (0 to infinity) in rat at 10 mg/kg, iv administered as single dose; format: ADME, organism-based; parameters: time infinity, dose 10 mg/kg, route intravenous; conditions: plasma; how it was run: as §2
# [17] = Mean residence time in rat at 10 mg/kg, iv administered as single dose; format: ADME, organism-based; parameters: dose 10 mg/kg, route intravenous; conditions: in vivo; how it was run: as §3
# [18] = Half life in rat at 10 mg/kg, iv administered as single dose; format: ADME, organism-based; parameters: dose 10 mg/kg, route intravenous; conditions: in vivo; how it was run: as §3
# [19] = molecular target: Voltage-gated inwardly rectifying potassium channel KCNH2 (Homo sapiens, UniProt Q12809); assay: Inhibition of human ERG expressed in HEK293 cells by patch clamp assay; format: cell-based
# How it was run: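 hERG (IKr) potassium channel currents in HEK-293 cells were recorded by patch clamp.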
# [20] = test system: dengue virus type 2; assay: Antiviral activity against Dengue virus 2
# Chain of Voltage-gated inwardly rectifying potassium channel KCNH2 (Q12809 whole entry): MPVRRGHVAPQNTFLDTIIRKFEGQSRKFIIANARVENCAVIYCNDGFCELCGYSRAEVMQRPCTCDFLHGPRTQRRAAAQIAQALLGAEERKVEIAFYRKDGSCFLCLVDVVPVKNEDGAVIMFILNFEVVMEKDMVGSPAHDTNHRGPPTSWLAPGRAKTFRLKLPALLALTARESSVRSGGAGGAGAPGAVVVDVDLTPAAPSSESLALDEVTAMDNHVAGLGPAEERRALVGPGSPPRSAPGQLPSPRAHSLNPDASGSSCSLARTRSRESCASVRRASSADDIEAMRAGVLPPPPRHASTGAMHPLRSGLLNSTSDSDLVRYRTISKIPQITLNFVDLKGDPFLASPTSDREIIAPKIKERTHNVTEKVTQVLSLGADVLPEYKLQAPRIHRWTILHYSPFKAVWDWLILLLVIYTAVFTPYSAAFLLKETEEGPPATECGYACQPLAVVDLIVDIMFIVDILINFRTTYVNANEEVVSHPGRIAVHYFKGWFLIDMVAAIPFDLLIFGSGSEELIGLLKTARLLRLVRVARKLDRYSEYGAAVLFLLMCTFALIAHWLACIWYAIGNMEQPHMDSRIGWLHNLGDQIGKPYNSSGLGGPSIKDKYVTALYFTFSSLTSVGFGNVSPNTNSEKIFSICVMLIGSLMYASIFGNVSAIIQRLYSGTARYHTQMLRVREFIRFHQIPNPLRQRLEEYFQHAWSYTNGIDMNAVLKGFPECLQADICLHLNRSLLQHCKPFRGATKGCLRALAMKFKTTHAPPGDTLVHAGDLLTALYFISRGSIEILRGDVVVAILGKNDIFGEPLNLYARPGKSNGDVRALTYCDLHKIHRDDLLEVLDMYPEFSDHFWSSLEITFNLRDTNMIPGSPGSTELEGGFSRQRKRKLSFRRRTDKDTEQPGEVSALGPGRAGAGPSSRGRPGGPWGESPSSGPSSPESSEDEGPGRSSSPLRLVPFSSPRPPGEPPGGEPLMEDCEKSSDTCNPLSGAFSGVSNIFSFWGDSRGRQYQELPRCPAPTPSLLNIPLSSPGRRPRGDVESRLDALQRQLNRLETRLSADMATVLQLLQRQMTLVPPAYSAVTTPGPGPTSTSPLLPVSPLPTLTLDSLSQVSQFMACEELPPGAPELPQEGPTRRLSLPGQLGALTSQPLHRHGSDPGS
Structure (SMILES),EC50 [1] [nM],CC50 [2] [nM],selectivity ratio [3],other results
Nc1nc(N)c2c(OC3CCCC3)cccc2n1,7.4,> 10000,> 1000,
COc1ccc2c(N)nc(N)nc2c1,> 10000,> 10000,,
CC(C)(C)Oc1cccc2nc(N)nc(N)c12,2.8,> 10000,> 1000,Activity [4]: Active; Activity [5]: Active; EC50 [6]: < 50 nM; Activity [7]: Active; AUC(0-inf) [8]: 2220 ng·h/mL; MRT [9]: 7.2 h; half-life [10]: 5 h; Tmax [11]: 2 h; Cmax [12]: 249 ng/mL; clearance [13]: 6.56 mL/min/kg; Vd [14]: 11.7 L/kg; bioavailability [15]: 69%; AUC(0-inf) [16]: 1560 ng·h/mL; MRT [17]: 1.8 h; half-life [18]: 1.3 h; IC50 [19]: 20200 nM; Activity [20]: Active
Nc1nc(N)c2ccccc2n1,> 10000,> 10000,,
COc1cccc2c(N)nc(N)nc12,5400,> 10000,> 1.9,
COc1ccc2nc(N)nc(N)c2c1,> 10000,> 10000,,
Nc1nc(N)c2cccc(Oc3ccccc3)c2n1,60,550,9.2,
Nc1nc(N)c2c(N3CCCC3)cccc2n1,150,1200,8,
Nc1nc(N)c2c(OC3CCCCC3)cccc2n1,130,> 10000,> 76.9,
Nc1nc(N)c2ccc(Oc3ccccc3)cc2n1,> 10000,> 10000,,
CCCCCCCCOc1cccc2nc(N)nc(N)c12,180,730,4.1,
Nc1nc(N)c2cc(Oc3ccccc3)ccc2n1,> 10000,> 10000,,
CCCCOc1cccc2nc(N)nc(N)c12,36,> 10000,> 200,
Nc1nc(N)c2c(OCc3ccccc3)cccc2n1,39,> 10000,> 200,
Nc1nc(N)c2c(OCC(F)(F)F)cccc2n1,7.9,> 10000,> 1000,
Nc1nc(N)c2c(Oc3ccccc3)cccc2n1,29,> 10000,> 300,

# Continued, in another order:
EC50 [1] [nM],Structure (SMILES),CC50 [2] [nM],selectivity ratio [3],other results
150,COc1cccc2nc(N)nc(N)c12,> 10000,> 66.7,
37,CCOc1cccc2nc(N)nc(N)c12,> 10000,> 200,
80,CC(C)(C)COc1cccc2nc(N)nc(N)c12,650,8.1,
3300,CN(C)c1cccc2nc(N)nc(N)c12,> 10000,> 3,
> 10000,Nc1nc(N)c2c(F)cccc2n1,> 10000,,
900,CC(C)(C)Sc1cccc2nc(N)nc(N)c12,5300,5.9,
9.2,CC(C)(C)Nc1cccc2nc(N)nc(N)c12,2500,> 200,
> 10000,CC(C)(C)S(=O)(=O)c1cccc2nc(N)nc(N)c12,> 10000,,
